Measured values as given in ChEMBL document CHEMBL1156233, “Synthesis and anti-HIV activity of alkylated quinoline 2,4-diols” (Bioorg Med Chem, 2010).

Experiments:
[1] = tested on: Human immunodeficiency virus 1; test: Antiviral activity against Human immunodeficiency virus 1 NL4.3 infected human CEM cells expressing GFP at 21.20 uM measured up to 8 days postinfection by p24 antigen capture ELISA; assay type: functional; conditions: Human immunodeficiency virus 1, NL4.3, CCRF-CEM, 192 h
Procedure, shortened: (§1)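 CD4+ T-lymphoblastoid CEM-GFP cells were infected with HIV-1 NL4-3 at MOI 0.05, following the lab's published protocol. Cells were then exposed to each compound at a concentration found non-cytotoxic by MTT and kept up to 8 days post infection. Virus was read out by p24 antigen-capture ELISA. IC50 is the concentration giving 50% protection of cells from virus (n = 3).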

[2] = tested on: Human immunodeficiency virus 1; test: Antiviral activity against Human immunodeficiency virus 1 NL4.3 infected human CEM cells expressing GFP measured up to 8 days postinfection by p24 antigen capture ELISA; assay type: functional, organism-based; conditions: Human immunodeficiency virus 1, NL4.3, CCRF-CEM, 192 h; procedure, shortened: as §1
[3] = tested on: Human immunodeficiency virus 1; test: Antiviral activity against Human immunodeficiency virus 1 NL4.3 infected human CEM cells expressing GFP at 27.42 uM measured up to 8 days postinfection by p24 antigen capture ELISA; assay type: functional; conditions: Human immunodeficiency virus 1, NL4.3, CCRF-CEM, 192 h; procedure, shortened: as §1
[4] = Cytotoxicity against human CEM cells expressing GFP after 48 to 72 hrs by MTT assay; assay type: cell-based; conditions: CEM cells expressing GFP (CCRF-CEM)
Procedure, shortened: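 MTT cell-viability kit used per the manufacturer's protocol. CEM-GFP cells were seeded at 2 × 10⁴ cells/well and given compound at a range of concentrations, with untreated wells as controls. Formazan was solubilized and read at 540 nm. CC50 is the concentration reducing cell proliferation by 50% (n = 3).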

[5] = Therapeutic index, ratio of CC50 for human CEM cells expressing GFP to IC50 for Human immunodeficiency virus 1 NL4.3; assay type: cell-based, CCRF-CEM; conditions: read-out: Ratio CC50/IC50
[6] = tested on: Human immunodeficiency virus 1; test: Antiviral activity against Human immunodeficiency virus 1 NL4.3 infected human CEM cells expressing GFP at 35.17 uM measured day 8 on post infection by p24 antigen capture ELISA; assay type: functional; conditions: Human immunodeficiency virus 1, NL4.3, CCRF-CEM, 192 h; procedure, shortened: as §1
[7] = tested on: Human immunodeficiency virus 1; test: Antiviral activity against Human immunodeficiency virus 1 NL4.3 infected human CEM cells expressing GFP at 30.56 uM measured up to 8 days postinfection by p24 antigen capture ELISA; assay type: functional; conditions: Human immunodeficiency virus 1, NL4.3, CCRF-CEM, 192 h; procedure, shortened: as §1
[8] = tested on: Human immunodeficiency virus 1; test: Antiviral activity against Human immunodeficiency virus 1 NL4.3 infected human CEM cells expressing GFP at 43.29 uM measured up to 8 days postinfection by p24 antigen capture ELISA; assay type: functional; conditions: Human immunodeficiency virus 1, NL4.3, CCRF-CEM, 192 h; procedure, shortened: as §1
[9] = tested on: Human immunodeficiency virus 1; test: Antiviral activity against Human immunodeficiency virus 1 NL4.3 infected human CEM cells expressing GFP at 14.98 uM measured up to 8 days postinfection by p24 antigen capture ELISA; assay type: functional; conditions: Human immunodeficiency virus 1, NL4.3, CCRF-CEM, 192 h; procedure, shortened: as §1
[10] = tested on: Human immunodeficiency virus 1; test: Antiviral activity against Human immunodeficiency virus 1 NL4.3 infected human CEM cells expressing GFP at 8.41 uM measured up to 8 days postinfection by p24 antigen capture ELISA; assay type: functional; conditions: Human immunodeficiency virus 1, NL4.3, CCRF-CEM, 192 h; procedure, shortened: as §1
[11] = tested on: Human immunodeficiency virus 1; test: Antiviral activity against Human immunodeficiency virus 1 NL4.3 infected human CEM cells expressing GFP at 1.84 uM measured up to 8 days postinfection by p24 antigen capture ELISA; assay type: functional; conditions: Human immunodeficiency virus 1, NL4.3, CCRF-CEM, 192 h; procedure, shortened: as §1
[12] = tested on: Human immunodeficiency virus 1; test: Antiviral activity against Human immunodeficiency virus 1 NL4.3 infected human CEM cells expressing GFP at 1.68 uM measured up to 8 days postinfection by p24 antigen capture ELISA; assay type: functional; conditions: Human immunodeficiency virus 1, NL4.3, CCRF-CEM, 192 h; procedure, shortened: as §1
[13] = tested on: Human immunodeficiency virus 1; test: Antiviral activity against Human immunodeficiency virus 1 NL4.3 infected human CEM cells expressing GFP at 65.93 uM measured up to 8 days postinfection by p24 antigen capture ELISA; assay type: functional; conditions: Human immunodeficiency virus 1, NL4.3, CCRF-CEM, 192 h; procedure, shortened: as §1
[14] = tested on: Human immunodeficiency virus 1; test: Antiviral activity against Human immunodeficiency virus 1 NL4.3 infected human CEM cells expressing GFP at 59.80 uM measured up to 8 days postinfection by p24 antigen capture ELISA; assay type: functional; conditions: Human immunodeficiency virus 1, NL4.3, CCRF-CEM, 192 h; procedure, shortened: as §1
[15] = tested on: Human immunodeficiency virus 1; test: Antiviral activity against Human immunodeficiency virus 1 NL4.3 infected human CEM cells expressing GFP at 12.30 uM measured up to 8 days postinfection by p24 antigen capture ELISA; assay type: functional; conditions: Human immunodeficiency virus 1, NL4.3, CCRF-CEM, 192 h; procedure, shortened: as §1
[16] = tested on: Human immunodeficiency virus 1; test: Antiviral activity against Human immunodeficiency virus 1 NL4.3 infected human CEM cells expressing GFP at 18.58 uM measured up to 8 days postinfection by p24 antigen capture ELISA; assay type: functional; conditions: Human immunodeficiency virus 1, NL4.3, CCRF-CEM, 192 h; procedure, shortened: as §1
[17] = tested on: Human immunodeficiency virus 1; test: Antiviral activity against Human immunodeficiency virus 1 NL4.3 infected human CEM cells expressing GFP at 19.60 uM measured up to 8 days postinfection by p24 antigen capture ELISA; assay type: functional; conditions: Human immunodeficiency virus 1, NL4.3, CCRF-CEM, 192 h; procedure, shortened: as §1
[18] = tested on: Human immunodeficiency virus 1; test: Antiviral activity against Human immunodeficiency virus 1 NL4.3 infected human CEM cells expressing GFP at 1.59 uM measured up to 8 days postinfection by p24 antigen capture ELISA; assay type: functional; conditions: Human immunodeficiency virus 1, NL4.3, CCRF-CEM, 192 h; procedure, shortened: as §1
[19] = tested on: Human immunodeficiency virus 1; test: Antiviral activity against Human immunodeficiency virus 1 NL4.3 infected human CEM cells expressing GFP at 23.36 uM measured up to 8 days postinfection by p24 antigen capture ELISA; assay type: functional; conditions: Human immunodeficiency virus 1, NL4.3, CCRF-CEM, 192 h; procedure, shortened: as §1
[20] = tested on: Human immunodeficiency virus 1; test: Antiviral activity against Human immunodeficiency virus 1 NL4.3 infected human CEM cells expressing GFP at 22.30 uM measured up to 8 days postinfection by p24 antigen capture ELISA; assay type: functional; conditions: Human immunodeficiency virus 1, NL4.3, CCRF-CEM, 192 h; procedure, shortened: as §1
[21] = tested on: Human immunodeficiency virus 1; test: Antiviral activity against Human immunodeficiency virus 1 NL4.3 infected human CEM cells expressing GFP at 16.73 uM measured up to 8 days postinfection by p24 antigen capture ELISA; assay type: functional; conditions: Human immunodeficiency virus 1, NL4.3, CCRF-CEM, 192 h; procedure, shortened: as §1
[22] = tested on: Human immunodeficiency virus 1; test: Antiviral activity against Human immunodeficiency virus 1 NL4.3 infected human CEM cells expressing GFP at 31.12 uM measured up to 8 days postinfection by p24 antigen capture ELISA; assay type: functional; conditions: Human immunodeficiency virus 1, NL4.3, CCRF-CEM, 192 h; procedure, shortened: as §1
[23] = Solubility of the compound; assay type: physicochemical
[24] = tested on: Human immunodeficiency virus 1; test: Antiviral activity against Human immunodeficiency virus 1 NL4.3 infected human CEM cells expressing GFP at 24.48 uM measured up to 8 days postinfection by p24 antigen capture ELISA; assay type: functional; conditions: Human immunodeficiency virus 1, NL4.3, CCRF-CEM, 192 h; procedure, shortened: as §1
[25] = tested on: Human immunodeficiency virus 1; test: Antiviral activity against Human immunodeficiency virus 1 NL4.3 infected human CEM cells expressing GFP at […] uM measured up to 8 days postinfection by p24 antigen capture ELISA; assay type: functional; conditions: Human immunodeficiency virus 1, NL4.3, CCRF-CEM, 192 h
[26] = tested on: Human immunodeficiency virus 1; test: Antiviral activity against Human immunodeficiency virus 1 NL4.3 infected human CEM cells expressing GFP at 20.20 uM measured up to 8 days postinfection by p24 antigen capture ELISA; assay type: functional; conditions: Human immunodeficiency virus 1, NL4.3, CCRF-CEM, 192 h; procedure, shortened: as §1
[27] = tested on: Human immunodeficiency virus 1; test: Antiviral activity against Human immunodeficiency virus 1 NL4.3 infected human CEM cells expressing GFP at 23.51 uM measured up to 8 days postinfection by p24 antigen capture ELISA; assay type: functional; conditions: Human immunodeficiency virus 1, NL4.3, CCRF-CEM, 192 h; procedure, shortened: as §1
[28] = tested on: Human immunodeficiency virus 1; test: Antiviral activity against Human immunodeficiency virus 1 NL4.3 infected human CEM cells expressing GFP at 4.98 uM measured up to 8 days postinfection by p24 antigen capture ELISA; assay type: functional; conditions: Human immunodeficiency virus 1, NL4.3, CCRF-CEM, 192 h
Procedure, shortened: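 Human CD4+ T-cell line CEM-GFP infected with HIV-1 NL4.3 at MOI 0.05, then incubated with compound at a non-cytotoxic concentration (chosen from a prior MTT viability assay in CEM-GFP) for up to 8 days post-infection. Protection is read by p24 antigen capture ELISA, n = 3.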

Row | Structure (SMILES) | IC50 [2] | CC50 [4] | selectivity ratio [5] | other results
1 | C=CCOc1cc(OCCC=C(C)C)c2ccccc2n1 | – | – | – | inhibition at 21.2 µM [1]: 16%
2 | C#CCOc1c(CC#C)c(O)nc2ccccc12 | 11.6 µM | 147 µM | 12.7 | inhibition at 27.42 µM [3]: 92.4%
3 | C#CCOc1cc(O)nc2ccccc12 | 19.3 µM | 103 µM | 5.3 | inhibition at 35.17 µM [6]: 65.1%
4 | CC(C)=CCOc1cc(O)nc2ccccc12 | 8.95 µM | 77.4 µM | 8.64 | inhibition at 30.56 µM [7]: 95.5%
5 | CC(C)CCOc1cc(O)nc2ccccc12 | 3.89 µM | 115 µM | 29.5 | inhibition at 43.29 µM [8]: 76.7%
6 | C#CCOc1cc(OCC=C(C)C)nc2ccccc12 | – | – | – | inhibition at 14.98 µM [9]: 2.56%
7 | CC(C)=CCC1(CC=C(C)C)C(=O)Nc2ccccc2C1=O | 2.35 µM | 62.6 µM | 26.6 | inhibition at 8.41 µM [10]: 96%
8 | C=CCOc1cc(OCCC(C)C)c2ccccc2n1 | – | – | – | inhibition at 1.84 µM [11]: 23%
9 | CC(C)=CCOc1cc(OCCC(C)C)c2ccccc2n1 | – | – | – | inhibition at 1.68 µM [12]: 31.2%
10 | CCCCOc1c(CCCC)c(O)nc2ccccc12 | 34.4 µM | 192 µM | 5.56 | inhibition at 65.93 µM [13]: 81%
11 | CC(C)CCOc1c(CCC(C)C)c(O)nc2ccccc12 | 34.9 µM | 160 µM | 4.59 | inhibition at 59.8 µM [14]: 88.6%
12 | CC(C)=CCCOc1cc(OCCC=C(C)C)c2ccccc2n1 | – | – | – | inhibition at 12.3 µM [15]: 32.7%
13 | C#CCOc1cc(OCCC(C)C)nc2ccccc12 | – | – | – | inhibition at 18.58 µM [16]: 56.4%
14 | C#CCOc1cc(OCCCC)nc2ccccc12 | – | – | – | inhibition at 19.6 µM [17]: 56.4%
15 | CC(C)=CCCOc1cc(OCCC(C)C)c2ccccc2n1 | – | – | – | inhibition at 1.59 µM [18]: 15%
16 | CC(C)CCOc1cc(OCc2ccccc2)nc2ccccc12 | – | – | – | inhibition at 23.36 µM [19]: 47%
17 | C=CCOc1cc(OCC=C(C)C)c2ccccc2n1 | – | – | – | inhibition at 22.3 µM [20]: 35%
18 | C#CCOc1cc(OCC=C)nc2ccccc12 | – | – | – | inhibition at 16.73 µM [21]: 16.1%
19 | C=CCC1(CC=C)C(=O)Nc2ccccc2C1=O | – | – | – | inhibition at 31.12 µM [22]: 44.3%
20 | CCCCC1(CCCC)C(=O)Nc2ccccc2C1=O | – | – | – | solubility [23]: Insoluble
21 | CC(C)Oc1c(C(C)C)c(O)nc2ccccc12 | – | – | – | solubility [23]: Insoluble
22 | CCCCCCCCOc1cc(OCCCCCCCC)c2ccccc2n1 | – | – | – | solubility [23]: Insoluble
23 | CCCC1(CCC)C(=O)Nc2ccccc2C1=O | 16.7 µM | 113 µM | 6.78 | inhibition at 24.48 µM [24]: 74.7%
24 | CC(C)=CCCC1(CCC=C(C)C)C(=O)Nc2ccccc2C1=O | 3.23 µM | 67.4 µM | 20.9 | inhibition at 12.3 µM [15]: 82%
25 | CC(C)=CCCOc1c(CCC=C(C)C)c(O)nc2ccccc12 | 8.76 µM | 103 µM | 11.8 | inhibition at 23.07 µM [25]: 68.3%
26 | CC(C)=CCOc1c(CC=C(C)C)c(O)nc2ccccc12 | 3.8 µM | 71.2 µM | 18.7 | inhibition at 20.2 µM [26]: 87.5%
27 | C=CC(C)(C)C1(CC=C(C)C)C(=O)Nc2ccccc2C1=O (stereo not given) [BUCHAPINE] | 2.99 µM | 55.9 µM | 18.7 | inhibition at 23.51 µM [27]: 80.1%
28 | Cc1cn([C@H]2C[C@H](N=[N+]=[N-])[C@@H](CO)O2)c(=O)[nH]c1=O [ZIDOVUDINE] | 1.04 µM | – | – | inhibition at 4.98 µM [28]: 89.8%
